Laboratory results from ChEMBL document CHEMBL3580617, “Discovery of Benzimidazole CYP11B2 Inhibitors with in Vivo Activity in Rhesus Monkeys” (ACS Med Chem Lett, 2015).

Tests used:
[1] = Fraction unbound in rat plasma at […] incubated for 4 hrs by equilibrium dialysis and LC/MS method; format: ADME, cell-free
[2] = Plasma clearance in Sprague-Dawley rat at 2 mg/kg, po or 1 mg/kg, iv by LC-MS/MS method; format: ADME, organism-based
How it was run: (§1)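 In the rat pharmacokinetic study, AUC was normalized for dose (μM·h·kg/mg), plasma clearance was expressed in mL/min/kg, and oral bioavailability was calculated.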

[3] = test system: Rhesus monkey; assay: Dose normalized AUC in rhesus monkey at 1 mg/kg, po or 0.5 mg/kg, iv by LC-MS/MS method; format: ADME, organism-based, Macaca mulatta; conditions: in vivo
[4] = biological target: T1, Steroid 17-alpha-hydroxylase/17,20 lyase (Homo sapiens, UniProt P05093); assay: Inhibition of human CYP17 expressed in COS7 cells incubated for 1 hr before 17-hydroxypregnenolone substrate addition by EIA method; format: cell-based, COS-7
T1 sequence (P05093 whole entry): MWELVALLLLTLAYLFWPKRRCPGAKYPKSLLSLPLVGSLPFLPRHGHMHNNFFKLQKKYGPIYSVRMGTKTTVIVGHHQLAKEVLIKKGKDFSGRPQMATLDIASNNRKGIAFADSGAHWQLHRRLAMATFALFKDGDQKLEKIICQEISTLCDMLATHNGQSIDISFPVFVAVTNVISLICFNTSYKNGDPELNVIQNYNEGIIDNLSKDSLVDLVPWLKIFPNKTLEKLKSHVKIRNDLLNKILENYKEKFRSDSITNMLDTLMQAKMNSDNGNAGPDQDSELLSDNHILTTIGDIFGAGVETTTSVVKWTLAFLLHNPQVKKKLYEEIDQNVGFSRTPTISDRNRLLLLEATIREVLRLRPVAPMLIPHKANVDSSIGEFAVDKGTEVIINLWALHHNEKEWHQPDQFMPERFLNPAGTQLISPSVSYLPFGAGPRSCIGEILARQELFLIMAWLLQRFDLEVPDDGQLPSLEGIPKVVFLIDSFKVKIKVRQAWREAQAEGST

[5] = Intrinsic clearance in rhesus monkey liver microsomes at […] incubated for 10 mins before NADPH addition by LC/MS method; format: ADME, Macaca mulatta; conditions: read-out: CLH
[6] = Oral bioavailability in Sprague-Dawley rat at 2 mg/kg by LC-MS/MS method; format: ADME, organism-based; conditions: in vivo; how it was run: as §1
[7] = test system: Rattus norvegicus; assay: Dose normalized AUC in Sprague-Dawley rat at 2 mg/kg, po or 1 mg/kg, iv by LC-MS/MS method; format: ADME, organism-based; conditions: in vivo; how it was run: as §1
[8] = biological target: T2, Steroid 21-hydroxylase (Homo sapiens, UniProt P08686); assay: Inhibition of human CYP21 expressed in COS7 cells incubated for 1 hr before […] substrate addition by HTRF-based assay; format: cell-based, COS-7
T2 sequence (P08686 whole entry): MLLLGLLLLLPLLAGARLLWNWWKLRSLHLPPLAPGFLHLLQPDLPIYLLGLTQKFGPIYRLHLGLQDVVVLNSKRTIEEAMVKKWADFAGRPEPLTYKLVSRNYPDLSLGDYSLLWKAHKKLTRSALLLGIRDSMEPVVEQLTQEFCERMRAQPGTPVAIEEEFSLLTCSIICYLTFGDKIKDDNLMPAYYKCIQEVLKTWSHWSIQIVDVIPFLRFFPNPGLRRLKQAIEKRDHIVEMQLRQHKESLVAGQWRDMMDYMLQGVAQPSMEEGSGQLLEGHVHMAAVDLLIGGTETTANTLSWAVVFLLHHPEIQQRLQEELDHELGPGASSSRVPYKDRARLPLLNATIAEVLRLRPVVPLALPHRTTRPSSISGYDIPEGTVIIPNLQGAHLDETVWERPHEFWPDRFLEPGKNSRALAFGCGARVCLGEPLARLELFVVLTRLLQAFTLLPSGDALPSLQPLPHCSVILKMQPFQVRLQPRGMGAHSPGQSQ

[9] = Fraction unbound in rhesus monkey plasma at […] incubated for 4 hrs by equilibrium dialysis and LC/MS method; format: ADME, cell-free, Macaca mulatta
[10] = Intrinsic clearance in rat liver microsomes at […] incubated for 10 mins before NADPH addition by LC/MS method; format: ADME; conditions: read-out: CLH
[11] = Plasma clearance in rhesus monkey at 1 mg/kg, po or 0.5 mg/kg, iv by LC-MS/MS method; format: ADME, organism-based, Macaca mulatta
[12] = biological target: Cytochrome P450 3A4 (Homo sapiens, UniProt P08684); assay: Inhibition of CYP3A4 (unknown origin); format: ADME
Chain of Cytochrome P450 3A4 (P08684 whole entry): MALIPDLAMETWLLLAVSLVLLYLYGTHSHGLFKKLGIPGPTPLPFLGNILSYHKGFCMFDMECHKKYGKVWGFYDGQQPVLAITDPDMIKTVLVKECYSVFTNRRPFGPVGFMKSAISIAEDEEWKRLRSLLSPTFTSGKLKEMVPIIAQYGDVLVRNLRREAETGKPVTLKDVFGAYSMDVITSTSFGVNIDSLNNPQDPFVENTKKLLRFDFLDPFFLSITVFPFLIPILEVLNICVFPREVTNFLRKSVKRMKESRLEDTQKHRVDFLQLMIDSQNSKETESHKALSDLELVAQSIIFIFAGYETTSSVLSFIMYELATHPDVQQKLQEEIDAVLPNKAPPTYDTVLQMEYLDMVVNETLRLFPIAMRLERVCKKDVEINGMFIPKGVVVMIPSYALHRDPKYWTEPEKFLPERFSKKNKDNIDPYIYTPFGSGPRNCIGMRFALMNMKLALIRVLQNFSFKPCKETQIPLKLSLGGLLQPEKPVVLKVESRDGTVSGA

[13] = biological target: T3, Aromatase (Homo sapiens, UniProt P11511); assay: Inhibition of CYP19 (unknown origin) using MFC substrate incubated for 30 mins
T3 sequence (P11511 whole entry): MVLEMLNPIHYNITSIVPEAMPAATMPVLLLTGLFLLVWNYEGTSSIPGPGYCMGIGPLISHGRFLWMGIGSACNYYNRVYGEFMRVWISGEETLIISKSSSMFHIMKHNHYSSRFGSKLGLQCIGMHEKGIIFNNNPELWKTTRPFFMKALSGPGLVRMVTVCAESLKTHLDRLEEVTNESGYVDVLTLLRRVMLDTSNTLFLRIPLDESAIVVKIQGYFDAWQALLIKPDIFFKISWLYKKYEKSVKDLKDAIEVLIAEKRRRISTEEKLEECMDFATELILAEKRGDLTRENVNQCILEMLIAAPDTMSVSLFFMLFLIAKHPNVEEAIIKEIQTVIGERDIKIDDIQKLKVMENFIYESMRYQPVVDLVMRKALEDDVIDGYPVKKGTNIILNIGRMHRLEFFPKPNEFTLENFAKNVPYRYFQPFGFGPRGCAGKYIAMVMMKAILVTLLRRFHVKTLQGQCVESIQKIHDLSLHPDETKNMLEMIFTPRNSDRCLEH

[14] = biological target: Cytochrome P450 2D6 (Homo sapiens, UniProt P10635); assay: Inhibition of CYP2D6 (unknown origin); format: ADME
Chain of Cytochrome P450 2D6 (P10635 whole entry): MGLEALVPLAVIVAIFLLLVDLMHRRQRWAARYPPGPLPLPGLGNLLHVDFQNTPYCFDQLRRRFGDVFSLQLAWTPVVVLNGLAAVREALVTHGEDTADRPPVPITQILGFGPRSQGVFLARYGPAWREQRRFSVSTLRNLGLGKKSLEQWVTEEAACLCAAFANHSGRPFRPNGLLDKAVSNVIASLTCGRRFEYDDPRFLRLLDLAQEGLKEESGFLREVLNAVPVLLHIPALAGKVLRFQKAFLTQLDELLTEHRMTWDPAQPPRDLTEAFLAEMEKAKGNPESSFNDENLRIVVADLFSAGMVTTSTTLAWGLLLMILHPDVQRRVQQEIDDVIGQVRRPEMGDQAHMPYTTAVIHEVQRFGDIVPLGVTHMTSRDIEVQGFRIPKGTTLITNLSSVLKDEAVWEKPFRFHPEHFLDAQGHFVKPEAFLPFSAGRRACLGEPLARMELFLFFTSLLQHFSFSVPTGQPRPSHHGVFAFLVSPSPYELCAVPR

[15] = Oral bioavailability in rhesus monkey at 1 mg/kg by LC-MS/MS method; format: ADME, organism-based, Macaca mulatta; conditions: in vivo
[16] = biological target: Cytochrome P450 2C9 (Homo sapiens, UniProt P11712); assay: Inhibition of CYP2C9 (unknown origin); format: ADME
Chain of Cytochrome P450 2C9 (P11712 whole entry): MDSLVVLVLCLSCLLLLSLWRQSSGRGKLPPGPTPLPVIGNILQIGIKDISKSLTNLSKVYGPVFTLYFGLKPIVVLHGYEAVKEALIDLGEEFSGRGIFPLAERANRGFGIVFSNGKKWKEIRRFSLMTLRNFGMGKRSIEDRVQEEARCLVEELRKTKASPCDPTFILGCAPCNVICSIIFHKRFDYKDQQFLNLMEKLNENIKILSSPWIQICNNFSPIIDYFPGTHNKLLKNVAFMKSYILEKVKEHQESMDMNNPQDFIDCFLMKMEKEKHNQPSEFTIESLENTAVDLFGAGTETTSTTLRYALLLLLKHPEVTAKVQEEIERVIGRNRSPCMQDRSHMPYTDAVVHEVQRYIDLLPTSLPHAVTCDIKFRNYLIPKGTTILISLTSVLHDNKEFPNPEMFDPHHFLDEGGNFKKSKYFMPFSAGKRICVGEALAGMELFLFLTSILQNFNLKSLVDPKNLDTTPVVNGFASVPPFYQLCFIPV

| SMILES | fraction unbound at 4 h [1] | clearance [2] | AUC/dose [3] | IC50 [4] | CLint scaled [5] | bioavailability [6] | AUC/dose [7] | IC50 [8] | fraction unbound at 4 h [9] | CLint scaled [10] | clearance [11] | IC50 [12] | IC50 [13] | inhibition (INH) [14] | bioavailability [15] | inhibition (INH) [16] |
| --- | --- | --- | --- | --- | --- | --- | --- | --- | --- | --- | --- | --- | --- | --- | --- | --- |
| CC(C)(O)c1cncc(-c2nc3ccc(F)cc3n2C2CC2)c1 [MSD-CYP11B2] | 0.13 | 10 mL/min/kg | 1.53 µM·kg·h/mg | > 10 µM | 22 mL/min/kg | 76% | 4.32 µM·kg·h/mg | > 10 µM | 0.07 | < 20 mL/min/kg | 5 mL/min/kg | > 50 µM | 1.02 µM | Not Active | 15% | Not Active |
| Fc1cncc(-c2nc3cc(F)c(F)cc3n2C2CC2)c1 | 0.14 | 37 mL/min/kg | 3.07 µM·kg·h/mg | > 10 µM | < 20 mL/min/kg | 86% | 2.1 µM·kg·h/mg | > 10 µM | 0.23 | < 20 mL/min/kg | 10 mL/min/kg | > 50 µM | 4.51 µM | Not Active | 53% | Not Active |
